Measured values taken from ChEMBL document CHEMBL5046287 (J Med Chem, 2022).
The source made the active and inactive calls. The calls are words filed in the database; no cut-off is given here.

Legend:
[1] = target: T1, Aldehyde dehydrogenase, dimeric NADP-preferring (Homo sapiens) (UniProt P30838); experiment: Inhibition of N-terminal-His6 tagged recombinant human ALDH3A1 assessed as remaining enzyme activity by measuring fluorescence of NADPH using 4-NBA and NADP+ as substrate at 10 uM by fluorimetric analysis relative to control
T1 sequence (whole entry): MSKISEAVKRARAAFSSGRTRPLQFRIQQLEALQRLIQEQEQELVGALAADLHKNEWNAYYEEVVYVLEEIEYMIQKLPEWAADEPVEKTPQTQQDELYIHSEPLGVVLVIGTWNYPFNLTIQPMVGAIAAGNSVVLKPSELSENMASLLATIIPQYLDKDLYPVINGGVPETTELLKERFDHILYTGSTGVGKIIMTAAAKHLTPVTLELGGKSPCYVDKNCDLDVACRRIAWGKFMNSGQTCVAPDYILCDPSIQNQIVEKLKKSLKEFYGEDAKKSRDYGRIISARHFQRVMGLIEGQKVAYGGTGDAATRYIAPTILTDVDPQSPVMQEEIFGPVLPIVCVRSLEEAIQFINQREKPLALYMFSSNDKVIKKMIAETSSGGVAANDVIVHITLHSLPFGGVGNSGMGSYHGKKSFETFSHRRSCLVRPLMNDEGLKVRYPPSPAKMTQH
In short: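 Single-point screen at 10 μM inhibitor, 1% DMSO final. Enzyme in 50 mM Tris–HCl, 5 mM DTT, pH 8.0, with 1 mM NADP+ and 4-NBA at 31 and 250 μM. NADPH fluorescence (ex 340/em 460 nm) or absorbance at 340 nm. Enzyme kept 50–100-fold below substrate; result is % remaining activity.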

[2] = system: H517; experiment: Cytotoxicity against human H517/15 RM cells assessed as reduction in cell viability incubated for 72 hrs by AlamarBlue staining based analysis; type: functional; details: dose 50-200 µM
In short: (§1)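 Primary prostate epithelial cells (cancer from radical prostatectomy, BPH from transurethral resection) plated 5000 cells/well in SCM for 24 h at 37 °C, 5% CO2, then given inhibitor alone at 50 or 200 μM (200 mM DMSO stocks) for 72 h. Alamar Blue at 10% of volume for 1–4 h. Viability is % of DMSO control; triplicate, mean.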

[3] = system: H415; experiment: Cytotoxicity against human H415/15 cells assessed as reduction in cell viability incubated for 72 hrs by AlamarBlue staining based analysis; type: functional; details: dose 50-200 µM; in short: as §1
[4] = system: H488; experiment: Cytotoxicity against human H488/14 RM cells assessed as reduction in cell viability incubated for 72 hrs by AlamarBlue staining based analysis; type: functional; details: dose 50-200 µM; in short: as §1
[5] = system: H568; experiment: Cytotoxicity against human H568/15 RM cells assessed as reduction in cell viability incubated for 72 hrs by AlamarBlue staining based analysis; type: functional; details: dose 50-200 µM; in short: as §1
[6] = system: H431; experiment: Cytotoxicity against human H431/14 LM cells assessed as reduction in cell viability incubated for 72 hrs by AlamarBlue staining based analysis; type: functional; details: dose 50-200 µM; in short: as §1
[7] = system: LNCaP; experiment: Antiproliferative activity against human LNCaP cells expressing ALDH1A3 assessed as reduction in cell survival measured after 96 hrs by MTT assay; type: functional, cell-based
In short: (§2)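 Adherent prostate cancer cells seeded in 96-well plates, left overnight at 37 °C, 5% CO2, 100% humidity, then exposed to compounds at 12.5–200 μM for 96 h. Read-out: MTT (0.5 mg/mL) added for 4 h at 37 °C, formazan dissolved in DMSO, absorbance at 540 nm. IC50 from five-dose screen.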

[8] = system: DU-145; experiment: Antiproliferative activity against human DU145 cells expressing ALDH1A1 assessed as reduction in cell survival measured after 96 hrs by MTT assay; type: functional, cell-based; details: DU-145, 96 h; in short: as §2
[9] = system: PC-3; experiment: Antiproliferative activity against human PC-3 cells expressing ALDH1A1 and ALDH3A1 assessed as reduction in cell survival measured after 96 hrs by MTT assay; type: functional, cell-based; details: PC-3, 96 h; in short: as §2
[10] = target: T1, Aldehyde dehydrogenase, dimeric NADP-preferring (Homo sapiens); experiment: Inhibition of N-terminal-His6 tagged recombinant human ALDH3A1 using 4-NBA as substrate in absence of NADP+ by fluorimetric analysis
In short: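 The standard 5-min preincubation of enzyme with inhibitor was run without NADP+, and compared with preincubation including cofactor. Fluorimetric NADPH read-out; mean ± SE.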

[11] = system: H517; experiment: Cytotoxicity against human H517/15 RM cells assessed as reduction in cell viability at 50 to 200 uM incubated for 72 hrs in presence of docetaxel by AlamarBlue staining based analysis; type: functional; details: dose 50-200 µM
In short: (§3)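 Primary prostate epithelial cells (radical prostatectomy cancer or transurethral resection BPH) seeded at 5000 cells/well in SCM, 24 h at 37 °C, 5% CO2. Treated with inhibitor at 50 or 200 μM plus 1 nM docetaxel (DMSO stocks 200 mM) for 72 h. Alamar Blue added at 10% volume, 1–4 h at 37 °C. Viability is % of DMSO-treated control; triplicate, mean; paired two-tailed t-test.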

[12] = system: H488; experiment: Cytotoxicity against human H488/14 RM cells assessed as reduction in cell viability at 50 to 200 uM incubated for 72 hrs in presence of docetaxel by AlamarBlue staining based analysis; type: functional; details: dose 50-200 µM; in short: as §3
[13] = system: H431; experiment: Cytotoxicity against human H431/14 LM cells assessed as reduction in cell viability at 50 to 200 uM incubated for 72 hrs in presence of docetaxel by AlamarBlue staining based analysis; type: functional; details: dose 50-200 µM; in short: as §3
[14] = system: H415; experiment: Cytotoxicity against human H415/15 cells assessed as reduction in cell viability at 50 to 200 uM incubated for 72 hrs in presence of docetaxel by AlamarBlue staining based analysis; type: functional; details: dose 50-200 µM; in short: as §3
[15] = system: H568; experiment: Cytotoxicity against human H568/15 RM cells assessed as reduction in cell viability at 50 to 200 uM incubated for 72 hrs in presence of docetaxel by AlamarBlue staining based analysis; type: functional; details: dose 50-200 µM; in short: as §3
[16] = target: T2, Aldehyde dehydrogenase, dimeric NADP-preferring (Homo sapiens, UniProt P30838); experiment: Substrate activity at N-terminal-His6 tagged recombinant human ALDH3A1 at 10 uM […] by fluorimetric analysis relative to 4-NBA; type: ADME
T2 sequence (P30838 whole entry): T1 sequence (whole entry)
In short: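 Compound at 10 μM used as substrate in place of 4-NBA. Buffer 50 mM Tris–HCl, 5 mM DTT, pH 8.0, with 1 mM NADP+. NADPH fluorescence (ex 340/em 460 nm). Activity given as % of that with 10 μM 4-NBA; mean ± SE.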

[17] = target: T3, Aldehyde dehydrogenase 1A1 (Homo sapiens, UniProt P00352); experiment: Substrate activity at N-terminal-His6 tagged recombinant human ALDH1A1 at 10 uM […] by fluorimetric analysis relative to hexanal; type: ADME
T3 sequence (P00352 whole entry): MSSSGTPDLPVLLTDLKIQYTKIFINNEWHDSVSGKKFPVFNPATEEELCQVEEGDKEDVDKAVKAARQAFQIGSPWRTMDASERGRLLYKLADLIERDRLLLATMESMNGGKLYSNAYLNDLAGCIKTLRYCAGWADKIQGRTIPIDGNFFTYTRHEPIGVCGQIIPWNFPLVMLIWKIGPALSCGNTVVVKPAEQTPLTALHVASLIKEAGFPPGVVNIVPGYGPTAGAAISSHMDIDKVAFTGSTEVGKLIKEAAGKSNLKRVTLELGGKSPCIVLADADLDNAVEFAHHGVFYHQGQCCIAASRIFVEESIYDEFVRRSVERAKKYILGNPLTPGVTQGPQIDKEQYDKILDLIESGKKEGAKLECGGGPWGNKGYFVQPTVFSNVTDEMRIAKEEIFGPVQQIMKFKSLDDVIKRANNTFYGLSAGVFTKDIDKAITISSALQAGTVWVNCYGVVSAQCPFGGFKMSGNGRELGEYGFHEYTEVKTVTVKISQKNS
In short: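 Compound at 10 μM used as substrate in place of hexanal. Buffer 50 mM HEPES, 0.5 mM EDTA, 0.5 mM DTT, pH 8.0, with 500 μM NAD+. NADH fluorescence (ex 340/em 460 nm). Activity given as % of that with 10 μM hexanal; mean ± SE.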

Compound | Activity [1] | Activity [2] | Activity [3] | Activity [4] | Activity [5] | Activity [6] | further results
CCCN(CCC)c1ccc(C=O)cc1Cl | < 15% |  |  |  |  |  | 
CCN(CC)c1ccc(C=O)cc1 |  | Dose-Dependent Effect | Dose-Dependent Effect | Dose-Dependent Effect | Dose-Dependent Effect | Dose-Dependent Effect | 
CCCN(CCC)c1ccc(C=O)cc1OC |  |  |  |  |  |  | IC50 [7]: 50 µM; IC50 [8]: 71 µM; IC50 [9]: 75 µM
CCCN(CCC)c1ccc(C=O)cc1[N+](=O)[O-] | < 15% | Dose-Dependent Effect | Dose-Dependent Effect | Dose-Dependent Effect | Dose-Dependent Effect | Dose-Dependent Effect | inhibition [10]: Active; Activity [11]: Active; Activity [12]: Active; Activity [13]: Active; Activity [14]: Active; Activity [15]: Active
CCCN(CCC)c1ccc(C=O)cc1Br | < 15% | Dose-Dependent Effect | Dose-Dependent Effect | Dose-Dependent Effect | Dose-Dependent Effect | Dose-Dependent Effect | Activity [16]: < 5%; Activity [11]: Active; Activity [12]: Active; Activity [17]: 3.14%; Activity [13]: Active; Activity [14]: Active; Activity [15]: Active
CCCN(CCC)c1ccc(C=O)cc1C | < 15% |  |  |  |  |  | IC50 [7]: 61 µM; IC50 [8]: 103 µM; IC50 [9]: 106 µM
CCCN(CCC)c1ccc(C=O)cc1 | < 15% |  |  |  |  |  | 
